Measured values from ChEMBL document CHEMBL1153998, “Discovery and structure-activity study of a novel benzoxaborole anti-inflammatory agent (AN2728) for the potential topical treatment of psoriasis and atopic dermatitis” (Bioorg Med Chem Lett, 2009).
Active and inactive are the calls of the source. The rule behind the calls is not given here.

Assays:
[1] = target: High affinity 3',5'-cyclic-AMP phosphodiesterase 7A (Homo sapiens, UniProt Q13946); test: Inhibition of human recombinant PDE7A1 expressed in baculovirus-infected insect Sf9 cells by modified two-step method
Method in brief: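 PDE7A1 was a human recombinant enzyme from a baculoviral expression system, tested in a modified two-step assay. Its substrate concentration was reduced compared with the other panel isozymes. IC50 values were calculated from the means of three experiments.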

[2] = target: T1, Phosphodiesterase 4 (Homo sapiens, UniProt P27815+Q08499+Q07343+Q08493); test: Inhibition of PDE4 in human U937 cells assessed as accumulation of [3H]adenosine by scintillation counting; type: cell-based; conditions: u-937
[3] = target: Phosphodiesterase 3 (Homo sapiens, UniProt Q14432+Q13370); test: Inhibition of human recombinant PDE3 catalytic domain expressed in baculovirus-infected insect Sf9 cells by modified two-step method
Method in brief: (§1)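 Human recombinant enzymes from a baculoviral expression system, tested in a modified two-step PDE assay as part of a PDE1–11 isozyme panel. IC50 values were calculated from the means of three experiments.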

[4] = target: Dual specificity calcium/calmodulin-dependent 3',5'-cyclic nucleotide phosphodiesterase 1A (Homo sapiens, UniProt P54750); test: Inhibition of human recombinant PDE1A3 expressed in baculovirus-infected insect Sf9 cells by modified two-step method; method in brief: as §1
Dual specificity calcium/calmodulin-dependent 3',5'-cyclic nucleotide phosphodiesterase 1A, sequence (P54750 whole entry): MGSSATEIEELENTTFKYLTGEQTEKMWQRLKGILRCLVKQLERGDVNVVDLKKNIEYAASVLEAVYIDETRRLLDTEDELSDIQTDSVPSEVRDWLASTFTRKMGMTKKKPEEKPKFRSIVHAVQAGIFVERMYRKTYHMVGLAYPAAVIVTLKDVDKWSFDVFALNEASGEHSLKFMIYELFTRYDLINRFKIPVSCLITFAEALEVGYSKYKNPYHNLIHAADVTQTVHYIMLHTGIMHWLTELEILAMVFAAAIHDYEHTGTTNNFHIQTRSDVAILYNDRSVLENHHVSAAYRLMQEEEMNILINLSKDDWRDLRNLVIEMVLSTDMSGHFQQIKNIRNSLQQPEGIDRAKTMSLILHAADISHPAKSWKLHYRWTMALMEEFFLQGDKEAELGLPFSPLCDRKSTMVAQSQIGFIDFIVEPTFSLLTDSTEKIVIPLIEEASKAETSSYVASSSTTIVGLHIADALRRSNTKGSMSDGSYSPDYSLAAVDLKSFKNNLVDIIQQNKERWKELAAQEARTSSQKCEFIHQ

[5] = system: PBMC; test: Antiinflammatory activity in human PBMC assessed as inhibition of phytohemagglutininin-induced IFN-gamma release after 24 hrs by FACSArray analysis; type: functional, cell-based
[6] = system: PBMC; test: Antiinflammatory activity in human PBMC assessed as inhibition of LPS-induced TNFalpha release in after 24 hrs by FACS Array analysis; type: functional, cell-based
[7] = system: PBMC; test: Antiinflammatory activity in human PBMC assessed as inhibition of phytohemagglutininin-induced IL10 release after 48 hrs by FACS Array analysis; type: functional, cell-based
[8] = system: Mus musculus; test: Antiinflammatory activity in mouse ear edema model assessed as inhibition of PMA-induced ear edema at 1 mg/ear administered 2 times 30 mins before and 15 mins after PMA challenge measured after 6 hrs of PMA application relative to control; type: functional
[9] = system: PBMC; test: Antiinflammatory activity in human PBMC assessed as inhibition of phytohemagglutininin-induced IL2 release after 24 hrs by FACS Array analysis; type: functional, cell-based
[10] = system: PBMC; test: Antiinflammatory activity in human PBMC assessed as inhibition of phytohemagglutininin-induced IL5 release after 48 hrs by FACS Array analysis; type: functional, cell-based
[11] = system: Mus musculus; test: Antiinflammatory activity in mouse ear edema model assessed as inhibition of PMA-induced ear edema at 3 mg/ear administered 2 times 30 mins before and 15 mins after PMA challenge measured after 6 hrs of PMA application relative to control; type: functional
[12] = system: PBMC; test: Antiinflammatory activity in human PBMC assessed as inhibition of IL1-beta release by FACSArray analysis; type: functional, cell-based
[13] = system: L929; test: Cytotoxicity against mouse L929 cells up to 100 uM; type: cell-based
[14] = system: PBMC; test: Antiinflammatory activity in human PBMC assessed as inhibition of IL4 release by FACS Array analysis; type: functional, cell-based
[15] = target: High affinity cGMP-specific 3',5'-cyclic phosphodiesterase 9A (Homo sapiens) (UniProt O76083); test: Inhibition of human recombinant PDE9 expressed in baculovirus-infected insect Sf9 cells at 10 uM by modified two-step method
High affinity cGMP-specific 3',5'-cyclic phosphodiesterase 9A (Homo sapiens), sequence (O76083 whole entry): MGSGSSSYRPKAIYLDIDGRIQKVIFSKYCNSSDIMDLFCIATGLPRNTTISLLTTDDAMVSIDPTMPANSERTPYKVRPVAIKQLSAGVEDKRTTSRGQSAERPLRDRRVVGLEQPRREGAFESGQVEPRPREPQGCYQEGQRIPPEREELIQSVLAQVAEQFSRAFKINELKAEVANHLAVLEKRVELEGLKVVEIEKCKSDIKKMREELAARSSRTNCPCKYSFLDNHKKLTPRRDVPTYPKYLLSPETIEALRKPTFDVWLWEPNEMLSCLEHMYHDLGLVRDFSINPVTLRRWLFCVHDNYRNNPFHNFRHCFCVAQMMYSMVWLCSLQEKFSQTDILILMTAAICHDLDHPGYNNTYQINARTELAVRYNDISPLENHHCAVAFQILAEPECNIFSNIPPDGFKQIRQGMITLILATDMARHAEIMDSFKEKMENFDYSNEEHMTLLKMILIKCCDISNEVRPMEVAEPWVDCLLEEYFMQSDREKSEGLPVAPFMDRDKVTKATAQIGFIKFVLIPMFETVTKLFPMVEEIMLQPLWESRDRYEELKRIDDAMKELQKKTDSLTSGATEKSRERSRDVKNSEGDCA

[16] = target: cGMP-specific 3',5'-cyclic phosphodiesterase (Homo sapiens) (UniProt O76074); test: Inhibition of human recombinant PDE5 expressed in baculovirus-infected insect Sf9 cells at 10 uM by modified two-step method
[17] = target: Phosphodiesterase 6 (Homo sapiens) (UniProt Q13956+P18545+P35913+O43924+P16499+P51160); test: Inhibition of human recombinant PDE6 expressed in baculovirus-infected insect Sf9 cells at 10 uM by modified two-step method
[18] = target: T1, Phosphodiesterase 4; test: Inhibition of human recombinant PDE4 catalytic domain expressed in baculovirus-infected insect Sf9 cells by modified two-step method
[19] = target: Phosphodiesterase 8 (Homo sapiens) (UniProt O95263+O60658); test: Inhibition of human recombinant PDE8 expressed in baculovirus-infected insect Sf9 cells at 10 uM by modified two-step method
Phosphodiesterase 8 (Homo sapiens), sequence (O60658 whole entry, looked up): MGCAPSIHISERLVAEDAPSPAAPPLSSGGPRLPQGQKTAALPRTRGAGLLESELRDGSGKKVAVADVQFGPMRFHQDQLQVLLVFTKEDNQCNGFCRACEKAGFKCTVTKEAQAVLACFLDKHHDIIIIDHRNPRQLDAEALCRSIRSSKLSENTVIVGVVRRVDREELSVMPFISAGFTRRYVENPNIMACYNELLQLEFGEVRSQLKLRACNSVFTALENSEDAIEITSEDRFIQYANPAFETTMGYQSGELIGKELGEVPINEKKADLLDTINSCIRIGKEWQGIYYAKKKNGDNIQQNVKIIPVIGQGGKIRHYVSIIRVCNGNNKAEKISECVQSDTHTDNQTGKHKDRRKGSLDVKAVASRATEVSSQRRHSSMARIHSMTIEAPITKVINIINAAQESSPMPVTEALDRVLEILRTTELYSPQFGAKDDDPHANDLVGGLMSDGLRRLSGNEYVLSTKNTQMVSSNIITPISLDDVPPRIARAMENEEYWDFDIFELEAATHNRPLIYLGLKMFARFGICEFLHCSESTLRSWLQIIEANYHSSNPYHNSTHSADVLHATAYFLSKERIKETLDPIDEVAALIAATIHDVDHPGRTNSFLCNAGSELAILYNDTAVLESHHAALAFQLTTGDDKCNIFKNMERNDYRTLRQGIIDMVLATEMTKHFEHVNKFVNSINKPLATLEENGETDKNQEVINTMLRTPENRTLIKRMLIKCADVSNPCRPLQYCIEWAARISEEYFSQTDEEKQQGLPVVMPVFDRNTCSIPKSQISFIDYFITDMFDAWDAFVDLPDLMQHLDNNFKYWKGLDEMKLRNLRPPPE
Phosphodiesterase 8 (Homo sapiens), sequence (O95263 whole entry, looked up): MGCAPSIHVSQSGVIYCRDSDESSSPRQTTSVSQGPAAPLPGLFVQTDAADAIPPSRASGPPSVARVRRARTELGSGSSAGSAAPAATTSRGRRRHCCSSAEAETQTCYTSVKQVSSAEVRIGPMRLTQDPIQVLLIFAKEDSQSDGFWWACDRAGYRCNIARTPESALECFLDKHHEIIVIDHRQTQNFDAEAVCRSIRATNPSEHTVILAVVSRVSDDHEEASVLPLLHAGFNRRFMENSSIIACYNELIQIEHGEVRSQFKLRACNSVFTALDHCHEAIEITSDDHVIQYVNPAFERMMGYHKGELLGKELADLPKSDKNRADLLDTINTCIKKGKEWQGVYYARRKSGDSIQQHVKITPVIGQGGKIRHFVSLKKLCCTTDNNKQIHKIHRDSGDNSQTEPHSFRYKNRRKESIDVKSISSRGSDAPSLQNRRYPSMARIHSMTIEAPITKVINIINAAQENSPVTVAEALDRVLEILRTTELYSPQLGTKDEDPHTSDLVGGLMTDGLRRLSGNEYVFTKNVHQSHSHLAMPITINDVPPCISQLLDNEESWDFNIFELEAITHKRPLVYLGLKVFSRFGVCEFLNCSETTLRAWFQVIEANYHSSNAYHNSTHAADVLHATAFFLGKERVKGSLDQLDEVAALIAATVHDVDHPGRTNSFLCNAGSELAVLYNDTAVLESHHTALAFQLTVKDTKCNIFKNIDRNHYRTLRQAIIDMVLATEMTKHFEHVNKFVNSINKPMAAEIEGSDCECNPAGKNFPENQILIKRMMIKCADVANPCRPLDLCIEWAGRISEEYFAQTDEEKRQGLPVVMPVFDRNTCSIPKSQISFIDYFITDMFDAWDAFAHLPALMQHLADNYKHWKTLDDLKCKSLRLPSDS

[20] = target: Dual 3',5'-cyclic-AMP and -GMP phosphodiesterase 11A (Homo sapiens) (UniProt Q9HCR9); test: Inhibition of human recombinant PDE11 expressed in baculovirus-infected insect Sf9 cells at 10 uM by modified two-step method
Dual 3',5'-cyclic-AMP and -GMP phosphodiesterase 11A (Homo sapiens), sequence (Q9HCR9 whole entry, looked up): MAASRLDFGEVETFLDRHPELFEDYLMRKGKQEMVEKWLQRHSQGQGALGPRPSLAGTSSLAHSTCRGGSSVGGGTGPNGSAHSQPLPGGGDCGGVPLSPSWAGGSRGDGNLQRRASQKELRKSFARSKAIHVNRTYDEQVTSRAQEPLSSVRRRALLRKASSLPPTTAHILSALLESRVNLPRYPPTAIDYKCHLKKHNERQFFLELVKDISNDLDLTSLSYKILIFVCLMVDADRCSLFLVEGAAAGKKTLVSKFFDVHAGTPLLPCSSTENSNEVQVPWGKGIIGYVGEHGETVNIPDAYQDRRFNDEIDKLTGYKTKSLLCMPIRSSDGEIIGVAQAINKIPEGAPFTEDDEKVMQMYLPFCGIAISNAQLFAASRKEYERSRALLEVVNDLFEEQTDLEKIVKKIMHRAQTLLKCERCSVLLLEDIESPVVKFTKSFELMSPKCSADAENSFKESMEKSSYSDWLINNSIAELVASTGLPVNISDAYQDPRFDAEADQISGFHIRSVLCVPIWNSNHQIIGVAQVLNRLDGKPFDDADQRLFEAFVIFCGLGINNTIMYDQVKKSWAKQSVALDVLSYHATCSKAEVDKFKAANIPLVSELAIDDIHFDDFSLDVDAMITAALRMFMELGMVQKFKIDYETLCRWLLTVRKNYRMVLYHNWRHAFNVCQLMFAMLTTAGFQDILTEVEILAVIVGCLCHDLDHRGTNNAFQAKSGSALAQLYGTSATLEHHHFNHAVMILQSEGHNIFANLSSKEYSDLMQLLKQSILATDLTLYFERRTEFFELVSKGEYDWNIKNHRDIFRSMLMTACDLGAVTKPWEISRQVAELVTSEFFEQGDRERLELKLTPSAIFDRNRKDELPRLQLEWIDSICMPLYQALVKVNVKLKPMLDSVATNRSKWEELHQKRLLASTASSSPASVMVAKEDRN

[21] = target: cGMP-dependent 3',5'-cyclic phosphodiesterase (Homo sapiens) (UniProt O00408); test: Inhibition of human recombinant PDE2 expressed in baculovirus-infected insect Sf9 cells at 10 uM by modified two-step method
[22] = target: cAMP and cAMP-inhibited cGMP 3',5'-cyclic phosphodiesterase 10A (Homo sapiens) (UniProt Q9Y233); test: Inhibition of human recombinant PDE10 expressed in baculovirus-infected insect Sf9 cells at 10 uM by modified two-step method
cAMP and cAMP-inhibited cGMP 3',5'-cyclic phosphodiesterase 10A (Homo sapiens), sequence (Q9Y233 whole entry): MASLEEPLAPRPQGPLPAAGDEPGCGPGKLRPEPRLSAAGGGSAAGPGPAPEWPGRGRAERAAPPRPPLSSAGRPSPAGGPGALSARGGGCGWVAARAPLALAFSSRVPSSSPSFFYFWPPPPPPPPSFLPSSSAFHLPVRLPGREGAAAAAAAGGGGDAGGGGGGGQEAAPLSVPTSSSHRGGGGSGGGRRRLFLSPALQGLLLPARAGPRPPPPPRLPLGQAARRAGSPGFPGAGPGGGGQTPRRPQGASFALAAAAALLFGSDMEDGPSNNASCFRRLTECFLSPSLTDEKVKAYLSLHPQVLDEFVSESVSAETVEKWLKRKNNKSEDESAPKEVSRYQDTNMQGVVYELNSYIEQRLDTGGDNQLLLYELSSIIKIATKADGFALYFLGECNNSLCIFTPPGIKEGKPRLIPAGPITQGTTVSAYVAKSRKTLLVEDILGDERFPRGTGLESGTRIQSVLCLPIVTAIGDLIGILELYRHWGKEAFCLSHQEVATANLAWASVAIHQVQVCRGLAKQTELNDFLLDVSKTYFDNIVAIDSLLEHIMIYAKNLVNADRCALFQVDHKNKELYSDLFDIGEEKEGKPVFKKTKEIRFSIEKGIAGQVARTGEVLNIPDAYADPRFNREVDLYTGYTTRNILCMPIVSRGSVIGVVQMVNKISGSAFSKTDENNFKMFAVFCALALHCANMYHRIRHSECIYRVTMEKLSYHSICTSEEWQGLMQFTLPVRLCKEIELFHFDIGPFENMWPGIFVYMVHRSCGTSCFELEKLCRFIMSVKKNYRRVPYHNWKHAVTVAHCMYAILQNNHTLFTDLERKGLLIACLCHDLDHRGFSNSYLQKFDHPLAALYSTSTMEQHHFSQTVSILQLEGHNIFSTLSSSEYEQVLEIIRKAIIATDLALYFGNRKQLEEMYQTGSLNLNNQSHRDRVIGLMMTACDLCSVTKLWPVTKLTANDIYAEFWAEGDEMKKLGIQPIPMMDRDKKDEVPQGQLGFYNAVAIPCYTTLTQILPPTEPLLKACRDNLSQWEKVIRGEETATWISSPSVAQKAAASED

## Cc1ccc([N+](=O)[O-])cc1S(=O)(=O)N(C)C
[1]
  IC50: 2200 nM

## N#Cc1ccccc1Oc1ccc2c(c1)COB2O
[2]
  IC50: 3700 nM

## CCN(CC)C(=O)c1ccc(Oc2ccc3c(c2)COB3O)cc1
[2]
  IC50: 1500 nM

## O=C1CCc2cc(OCCCCc3nnnn3C3CCCCC3)ccc2N1 [CILOSTAZOL]
[3]
  IC50: 840 nM

## OB1OCc2cc(Oc3ccc(Cl)cc3)ccc21
[2]
  IC50: 1300 nM

## N#Cc1cccc(Oc2ccc3c(c2)COB3O)c1
[2]
  IC50: 4400 nM

## OB1OCc2cc(Oc3ccc(F)cc3)ccc21
[2]
  IC50: 7700 nM

## O=C(c1ccc(Oc2ccc3c(c2)COB3O)cc1)N1CCOCC1
[2]
  IC50: 570 nM

## CN1CCN(S(=O)(=O)c2ccc(Oc3ccc4c(c3)COB4O)cc2)CC1
[2]
  IC50: > 30000 nM

## Cc1ccc(Oc2ccc3c(c2)COB3O)cc1
[2]
  IC50: 2000 nM

## OB1OCc2cc(Oc3ccccc3)ccc21
[2]
  IC50: 6800 nM

## N#Cc1ccc(Oc2cccc3c2COB3O)cc1
[2]
  IC50: 6000 nM

## COCc1nc2c([nH]1)c(=O)n(C)c(=O)n2CC(C)C
[4]
  IC50: 10000 nM

## CCN(CC)S(=O)(=O)c1ccc(Oc2ccc3c(c2)COB3O)cc1
[2]
  IC50: 3400 nM

## OB1OCc2cc(Oc3ccc(C(F)(F)F)cc3)ccc21
[2]
  IC50: 450 nM

## COc1ccc(C2CNC(=O)C2)cc1OC1CCCC1 (stereo not drawn) [ROLIPRAM]
[5]
  IC50: 230 nM
[6]
  IC50: 160 nM
[7]
  IC50: 880 nM
[8]
  inhibition (INH): 6%
[9]
  IC50: 230 nM
[10]
  IC50: 500 nM
[11]
  inhibition (INH): 53%

## O=C(O)c1ccc(Oc2ccc3c(c2)COB3O)cc1
[12]
  inhibition: inactive
[5]
  IC50: > 10000 nM
[13]
  Activity: Non-toxic
[6]
  IC50: > 10000 nM
[7]
  IC50: > 10000 nM
[14]
  inhibition: inactive
[2]
  IC50: 6400 nM
[9]
  IC50: > 10000 nM
[10]
  IC50: > 10000 nM

## COc1ccc(Oc2ccc3c(c2)COB3O)cc1
[2]
  IC50: 2700 nM

## C[C@@H]1C[C@H]2[C@@H]3CCC4=CC(=O)C=C[C@]4(C)[C@@]3(F)[C@@H](O)C[C@]2(C)[C@@]1(O)C(=O)CO [DEXAMETHASONE]
[8]
  inhibition (INH): 72%

## N#Cc1ccc(Oc2cccc3c2B(O)OC3)cc1
[2]
  IC50: > 30000 nM

## N#Cc1ccc(Oc2ccc3c(c2)COB3O)cc1 [CRISABOROLE]
[15]
  inhibition: inactive
[12]
  inhibition: inactive
[16]
  inhibition: inactive
[5]
  IC50: 830 nM
[17]
  inhibition: inactive
[13]
  Activity: Non-toxic
[6]
  IC50: 540 nM
[7]
  IC50: 5300 nM
[4]
  IC50: 6100 nM
[18]
  IC50: 110 nM
[14]
  inhibition: inactive
[2]
  IC50: 490 nM
[19]
  inhibition: inactive
[20]
  inhibition: inactive
[3]
  IC50: 6400 nM
[8]
  inhibition (INH): 78%
[9]
  IC50: 610 nM
[10]
  IC50: 2400 nM
[21]
  inhibition: inactive
[22]
  inhibition: inactive

## N#Cc1ccc(Oc2ccc3c(c2)B(O)OC3)cc1
[12]
  inhibition: inactive
[5]
  IC50: > 10000 nM
[13]
  Activity: Non-toxic
[6]
  IC50: > 10000 nM
[7]
  IC50: > 10000 nM
[14]
  inhibition: inactive
[2]
  IC50: > 30000 nM
[9]
  IC50: > 10000 nM
[10]
  IC50: > 10000 nM
